Data taken from PMC8378419 (ACS chemical neuroscience, 2019).

Tests used:
[1] = target: T1, α1a-AR (Homo sapiens, UniProt P35348); experiment: radioligand competition, [3H]prazosin; type: binding; conditions: Cheng-Prusoff
T1 sequence (P35348 1-466): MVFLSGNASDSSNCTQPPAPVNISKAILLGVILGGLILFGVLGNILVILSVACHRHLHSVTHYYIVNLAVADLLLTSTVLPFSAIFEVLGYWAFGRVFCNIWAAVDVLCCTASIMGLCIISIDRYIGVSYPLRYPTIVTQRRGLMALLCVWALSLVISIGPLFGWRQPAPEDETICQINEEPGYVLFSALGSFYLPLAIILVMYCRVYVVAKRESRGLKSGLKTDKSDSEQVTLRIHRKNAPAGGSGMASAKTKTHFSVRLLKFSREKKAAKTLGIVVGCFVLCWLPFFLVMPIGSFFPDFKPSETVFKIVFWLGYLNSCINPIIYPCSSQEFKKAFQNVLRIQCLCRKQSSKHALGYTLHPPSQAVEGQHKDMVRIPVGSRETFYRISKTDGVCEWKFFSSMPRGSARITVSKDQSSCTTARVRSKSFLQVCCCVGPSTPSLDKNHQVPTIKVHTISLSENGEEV
Procedure, shortened: (§1)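 Binding was measured with [3H]prazosin on cloned human α1-adrenoceptor subtypes expressed in CHO cells. Each experiment was run in triplicate.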

[2] = target: T2, 5-HT1A (Homo sapiens, UniProt P08908); experiment: […]GTPγS binding; type: biochemical; conditions: agonist
T2 sequence (P08908 1-422): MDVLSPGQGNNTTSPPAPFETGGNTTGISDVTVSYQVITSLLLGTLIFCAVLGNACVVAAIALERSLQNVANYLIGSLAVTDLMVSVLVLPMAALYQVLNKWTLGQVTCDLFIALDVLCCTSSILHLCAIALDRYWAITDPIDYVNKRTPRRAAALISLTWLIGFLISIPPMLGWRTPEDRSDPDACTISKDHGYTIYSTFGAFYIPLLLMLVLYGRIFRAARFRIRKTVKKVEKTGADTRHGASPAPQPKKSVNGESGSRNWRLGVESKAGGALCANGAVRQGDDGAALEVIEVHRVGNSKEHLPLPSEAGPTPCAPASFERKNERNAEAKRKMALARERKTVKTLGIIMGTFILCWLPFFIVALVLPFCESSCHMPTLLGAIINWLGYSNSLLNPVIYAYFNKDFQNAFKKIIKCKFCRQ

[3] = target: T3, α1b-AR (Homo sapiens, UniProt P35368); experiment: radioligand competition, [3H]prazosin; type: binding; conditions: Cheng-Prusoff
T3 sequence (P35368 1-520): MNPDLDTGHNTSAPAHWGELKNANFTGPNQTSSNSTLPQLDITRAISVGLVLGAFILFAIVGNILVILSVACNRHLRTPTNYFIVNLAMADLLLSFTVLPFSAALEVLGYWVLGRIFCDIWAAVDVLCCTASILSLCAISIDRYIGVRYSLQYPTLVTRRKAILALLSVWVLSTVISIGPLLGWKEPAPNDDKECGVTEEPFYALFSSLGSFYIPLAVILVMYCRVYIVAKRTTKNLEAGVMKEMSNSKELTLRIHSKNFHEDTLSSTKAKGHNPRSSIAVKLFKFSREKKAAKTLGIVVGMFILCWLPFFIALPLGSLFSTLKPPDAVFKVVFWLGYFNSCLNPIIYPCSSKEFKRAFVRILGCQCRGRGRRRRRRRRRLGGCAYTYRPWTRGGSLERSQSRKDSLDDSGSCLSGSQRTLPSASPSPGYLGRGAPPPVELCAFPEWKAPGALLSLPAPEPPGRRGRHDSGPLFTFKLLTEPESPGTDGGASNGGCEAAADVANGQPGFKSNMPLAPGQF
Procedure, shortened: as §1

[4] = target: T4, α1d-AR (Homo sapiens, UniProt P25100); experiment: radioligand competition, [3H]prazosin; type: binding; conditions: Cheng-Prusoff
T4 sequence (P25100 1-572): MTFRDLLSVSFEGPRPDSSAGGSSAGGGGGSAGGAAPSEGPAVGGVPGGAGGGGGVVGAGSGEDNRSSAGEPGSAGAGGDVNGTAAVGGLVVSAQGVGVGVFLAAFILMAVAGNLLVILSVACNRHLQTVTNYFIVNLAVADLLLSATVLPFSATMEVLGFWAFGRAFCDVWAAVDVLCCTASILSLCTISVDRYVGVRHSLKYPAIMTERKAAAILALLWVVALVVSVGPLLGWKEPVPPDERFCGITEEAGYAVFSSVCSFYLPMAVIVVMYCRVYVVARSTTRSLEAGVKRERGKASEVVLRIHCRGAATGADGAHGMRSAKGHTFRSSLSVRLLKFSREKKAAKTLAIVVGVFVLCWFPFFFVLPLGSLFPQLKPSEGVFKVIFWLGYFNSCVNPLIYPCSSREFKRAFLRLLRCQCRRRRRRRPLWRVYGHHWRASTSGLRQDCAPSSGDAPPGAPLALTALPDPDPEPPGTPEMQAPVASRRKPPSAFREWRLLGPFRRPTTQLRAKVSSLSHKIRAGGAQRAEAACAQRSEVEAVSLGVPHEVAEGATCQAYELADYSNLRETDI
Procedure, shortened: as §1

[5] = target: T5, hD3 (Homo sapiens, UniProt P35462); experiment: mitogenesis assay; type: cell-based; conditions: full agonist
[6] = target: D1 (Homo sapiens, UniProt P21728); experiment: cAMP assay; type: cell-based; conditions: antagonist
[7] = target: T6, hD4 (Homo sapiens, UniProt P21917); experiment: radioligand competition, [3H]N-methylspiperone; type: binding; conditions: Cheng-Prusoff
T6 sequence (P21917 1-419): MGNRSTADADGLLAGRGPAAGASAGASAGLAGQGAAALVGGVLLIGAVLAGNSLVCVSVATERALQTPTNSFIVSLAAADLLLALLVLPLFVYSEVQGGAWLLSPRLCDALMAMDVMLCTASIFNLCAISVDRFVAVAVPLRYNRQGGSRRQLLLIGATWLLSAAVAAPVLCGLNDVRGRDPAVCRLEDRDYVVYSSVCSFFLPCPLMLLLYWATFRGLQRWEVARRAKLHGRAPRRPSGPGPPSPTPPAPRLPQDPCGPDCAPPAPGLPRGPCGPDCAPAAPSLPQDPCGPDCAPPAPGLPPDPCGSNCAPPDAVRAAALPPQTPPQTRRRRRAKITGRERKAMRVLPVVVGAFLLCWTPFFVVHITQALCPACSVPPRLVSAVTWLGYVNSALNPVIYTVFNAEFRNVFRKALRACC
Procedure, shortened: (§2)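 Radioligand displacement used [3H]N-methylspiperone at human D3 or D4 receptors stably expressed in HEK293 cells. Samples were run in triplicate. IC50 values were converted to Ki with the Cheng–Prusoff equation and given as pKi (−logKi).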

[8] = target: T5, hD3; experiment: radioligand competition, [3H]N-methylspiperone; type: binding; conditions: Cheng-Prusoff
Procedure, shortened: as §2

[9] = target: T2, 5-HT1A; experiment: radioligand competition, [3H]8-OH-DPAT; type: binding; conditions: Cheng-Prusoff
Procedure, shortened: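 Human cloned 5-HT1A receptors expressed in HeLa cells were labelled with [3H]8-OH-DPAT and displaced by the test compound. Each experiment was run in triplicate.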

T5 sequence (P35462 whole entry): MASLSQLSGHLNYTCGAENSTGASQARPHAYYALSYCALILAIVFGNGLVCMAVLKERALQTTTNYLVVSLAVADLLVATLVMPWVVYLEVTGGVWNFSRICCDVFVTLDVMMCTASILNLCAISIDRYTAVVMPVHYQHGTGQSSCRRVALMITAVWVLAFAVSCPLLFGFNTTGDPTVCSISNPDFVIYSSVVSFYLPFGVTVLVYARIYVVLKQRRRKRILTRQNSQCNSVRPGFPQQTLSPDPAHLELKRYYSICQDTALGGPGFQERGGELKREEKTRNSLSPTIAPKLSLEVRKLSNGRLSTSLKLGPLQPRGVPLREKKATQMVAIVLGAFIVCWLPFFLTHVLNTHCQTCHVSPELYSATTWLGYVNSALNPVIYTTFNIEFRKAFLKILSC
Chain of D1 (P21728 whole entry): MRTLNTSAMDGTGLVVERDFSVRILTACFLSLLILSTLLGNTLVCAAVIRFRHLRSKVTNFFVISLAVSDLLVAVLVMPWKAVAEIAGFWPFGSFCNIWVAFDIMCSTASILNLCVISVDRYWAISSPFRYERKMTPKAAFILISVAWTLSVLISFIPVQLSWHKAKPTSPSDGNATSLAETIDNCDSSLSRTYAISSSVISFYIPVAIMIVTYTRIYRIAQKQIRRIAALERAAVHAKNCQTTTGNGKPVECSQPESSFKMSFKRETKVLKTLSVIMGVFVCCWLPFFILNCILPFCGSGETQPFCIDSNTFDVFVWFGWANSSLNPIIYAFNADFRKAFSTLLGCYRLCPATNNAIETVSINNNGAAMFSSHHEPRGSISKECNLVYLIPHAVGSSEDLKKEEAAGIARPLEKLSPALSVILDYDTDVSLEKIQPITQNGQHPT

Structure (SMILES)	pKi, human cloned receptor / α1 ^a [1]	Functional profile of 8 / pEC50 (pIC50) [2]	pKi, human cloned receptor / α1 ^a [3]	pKi, human cloned receptor / α1 ^d [4]	Functional profile of 8 / pEC50 (pIC50) [5]	Functional profile of 8 / pEC50 (pIC50) [6]	pKi, human cloned receptor / D4 [7]	pKi, human cloned receptor / D3 [8]	pKi, human cloned receptor / D2 [3]	pKi, human cloned receptor / 5-HT1A [9]	pKi, human cloned receptor / D3 [1]	pKi, human cloned receptor / D3 [3]	pKi, human cloned receptor / D3 [4]
Oc1cccc(OCCNCC2COCC(c3ccccc3)(c3ccccc3)O2)c1 (centres unmarked) [compound 8, 3-(2-(((6,6-Diphenyl-1,4-dioxan-2-yl)methyl)amino)ethoxy)phenol]	< 6	8.28 ± 0.15	< 6	6.56	8.99 ± 0.09	5.49 ± 0.10	–	–	–	–	–	–	–
COc1cccc(OCCNCC2COCC(c3ccccc3)(c3ccccc3)O2)c1OC (centres unmarked) [compound 11, 2-(2,3-Dimethoxyphenoxy)-N-((6,6-diphenyl-1,4-dioxan-2-yl)methyl)ethanamine]	–	–	–	–	–	–	6.87	6.79	–	–	–	–	–
c1ccc(C2(c3ccccc3)COCC(CNCCOc3ccc4c(c3)OCO4)O2)cc1 (centres unmarked) [compound 13, 2-(Benzo[d][1,3]dioxol-5-yloxy)-N-((6,6-diphenyl-1,4-dioxan-2-yl)methyl)ethanamine]	6.32	–	–	6.81	–	–	6.79	6.99	< 6	8.04	–	–	–
c1ccc(OCCNCC2COCC(c3ccccc3)(c3ccccc3)O2)cc1 (centres unmarked) [compound 4, N-((6,6-diphenyl-1,4-dioxan-2-yl)methyl)-2-phenoxyethan-1-amine]	–	–	–	–	–	–	–	7.92	–	–	–	–	–
COc1ccc(OCCNCC2COCC(c3ccccc3)(c3ccccc3)O2)cc1 (centres unmarked) [compound 9, N-((6,6-Diphenyl-1,4-dioxan-2-yl)methyl)-2-(4-methoxyphenoxy)ethanamine]	–	–	–	–	–	–	6.45	6.41	–	7.17	< 6	< 6	< 6
COc1ccc(OCCNCC2COCC(c3ccccc3)(c3ccccc3)O2)cc1OC (centres unmarked) [compound 12, 2-(3,4-Dimethoxyphenoxy)-N-((6,6-diphenyl-1,4-dioxan-2-yl)methyl)ethanamine]	–	–	–	–	–	–	5.84	6.10	–	7.71	< 6	< 6	< 6
COc1cccc(OCCNCC2COCC(c3ccccc3)(c3ccccc3)O2)c1 (centres unmarked) [compound 7, N-((6,6-Diphenyl-1,4-dioxan-2-yl)methyl)-2-(3-methoxyphenoxy)ethanamine]	6.41	–	–	6.98	–	–	6.45	7.37	< 6	8.91	–	–	–
COc1cccc(OC)c1OCCNCC1COCC(c2ccccc2)(c2ccccc2)O1 (centres unmarked) [compound 2, 2]	–	–	–	–	–	–	5.77	6.34	–	–	–	–	–
Oc1ccc(OCCNCC2COCC(c3ccccc3)(c3ccccc3)O2)cc1 (centres unmarked) [compound 10, 10]	6.56	–	–	7.01	–	–	6.49	7.37	< 6	7.59	–	–	–
